Data set [1] has as its system BV-2. The data set is described as follows: Neuroprotective activity in amyloid beta (1 to 42)-induced inflammation in mouse BV-2 cells assessed as IL-1beta mRNA expression at 10 uM measured after 24 hrs by SYBR green staining based qRT-PCR analysis (reference value: 1.53 +/- 0.13%). The format is functional.
The subject of data set [2] is BV-2. The data set can be described thus: Cytotoxicity against mouse BV-2 cells assessed as reduction in cell viability at 10 uM measured after 24 hrs by MTT assay. As to conditions: bv-2, 24 h. The class given is toxicity, cell-based. The gist of the method: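 BV-2 microglia grown in DMEM with 10% FBS, HEPES and Glutamax at 37 °C, 5% CO2, seeded overnight at 1 × 10^4 cells/well. Compound alone at 0–200 μM (range extended lower where needed) for 24 h. MTT 2 h at 37 °C, formazan dissolved in DMSO, A570 read. Used to pick non-toxic concentrations.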
On the technique in general: Tetrazolium assays rely on reduction of a dye to a coloured formazan, in cell work by metabolically active cells.

A further data set deals with SH-SY5Y. The data set can be described thus: Neuroprotective activity against human SH-SY5Y cells co-cultured with 10 uM compound pretreated BV-2 cells exposed to amyloid beta (1 to 42) assessed as cell viability measured after 24 hrs by MTT assay (reference value: 80.62 +/- 0.86%). As to conditions: read-out: Activity. The format is functional.
In data set [3] the test system is BV-2. The data set can be described thus: Neuroprotective activity in amyloid beta (1 to 42)-induced oxidative stress in mouse BV-2 cells assessed as intracellular ROS level at 10 uM measured after 24 hrs by DCFH-DA staining based fluorescence assay (reference value: 150.91 +/- 0.49%). The format is functional.
The test system of data set [4] is BV-2. The data set can be described thus: Neuroprotective activity in amyloid beta (1 to 42)-induced cytotoxicity in mouse BV-2 cells assessed as cell viability at 10 uM measured after 24 hrs by MTT assay (reference value: 54.96 +/- 1.12%). As to conditions: read-out: Activity. The class given is functional.
Data set [5] deals with BV-2. The data set is described as follows: Neuroprotective activity in amyloid beta (1 to 42)-induced inflammation in mouse BV-2 cells assessed as TNFalpha mRNA expression at 10 uM measured after 24 hrs by SYBR green staining based qRT-PCR analysis (reference value: 1.73 +/- 0.22%). The format is functional.
Data set [6] concerns the target T1, Amyloid-beta precursor protein (Homo sapiens, UniProt P05067). The data set can be described thus: Inhibition of amyloid beta (1 to 42) (unknown origin) aggregation at 100 uM incubated for 48 hrs by ThioflavinT staining based fluorescence assay relative to control. The gist of the method:
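Compound in DMSO (1 μl of a 1 mM solution) mixed with 9 μl of 25 μM Aβ1–42 in Tris pH 7.4. Incubated 48 h at 37 °C without agitation, then 200 μl of 5 μM ThT added. Fluorescence read at ex 446/em 500 nm; % inhibition vs DMSO control, solvent blank subtracted.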

Data set [7] has as its target T1, Amyloid-beta precursor protein. The data set can be described thus: Inhibition of amyloid beta (1 to 42) (unknown origin) aggregation incubated for 48 hrs by ThioflavinT staining based fluorescence assay.
Data set [8] in a line: Octanol/water partition coefficient, log P of the compound incubated for 2 hrs under shaking condition by HPLC analysis. The class given is physicochemical. The gist of the method:
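Shake-flask log P: 10 mM stock (DMSO, or octanol for highly lipophilic compounds) partitioned between mutually saturated octanol and water at three phase ratios. Shaken 2 h at 25 ± 1 °C, phases separated, each phase quantified by C18 HPLC-UV. Mobile phase 0.1% formic acid:methanol 40:60; log P averaged over the three ratios.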

Data set [9] has as its system BV-2. The data set is described as follows: Neuroprotective activity in amyloid beta (1 to 42)-induced inflammation in mouse BV-2 cells assessed as change in IL-6 mRNA expression at 10 uM measured after 24 hrs by SYBR green staining based qRT-PCR analysis. The format is functional, cell-based. Background: In qPCR the cycle at which signal appears reflects the starting amount.

Data set [10] in a line: Induction of ROS generation in mouse BV-2 cells at 10 uM measured after 24 hrs by DCFH-DA staining based fluorescence assay. To be noted: bv-2, 24 h. The class given is toxicity, cell-based. The gist of the method:
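BV-2 cells seeded overnight at 1 × 10^4/well, compound alone (no Aβ). Cells loaded with 20 μM (final) DCFH-DA for 30 min at 37 °C, washed, then given conditioned medium for 24 h. Fluorescence read at ex […] nm. Expressed as % of control; n = 3 in triplicate, one-way ANOVA with LSD.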

Data set [11] has as its target T1, Amyloid-beta precursor protein. The data set is described as follows: Inhibition of amyloid beta (1 to 42) aggregation in mouse BV-2 cells exposed to amyloid-beta (1 to 42) (unknown origin) at 10 uM measured after 24 to 48 hrs by thioflavin T staining based fluorescence assay. To be noted: time 24-48 hrs. The class given is cell-based.

Activity calls are given as the source filed them. The rule behind the calls is not given here.

T1 sequence (P05067 whole entry): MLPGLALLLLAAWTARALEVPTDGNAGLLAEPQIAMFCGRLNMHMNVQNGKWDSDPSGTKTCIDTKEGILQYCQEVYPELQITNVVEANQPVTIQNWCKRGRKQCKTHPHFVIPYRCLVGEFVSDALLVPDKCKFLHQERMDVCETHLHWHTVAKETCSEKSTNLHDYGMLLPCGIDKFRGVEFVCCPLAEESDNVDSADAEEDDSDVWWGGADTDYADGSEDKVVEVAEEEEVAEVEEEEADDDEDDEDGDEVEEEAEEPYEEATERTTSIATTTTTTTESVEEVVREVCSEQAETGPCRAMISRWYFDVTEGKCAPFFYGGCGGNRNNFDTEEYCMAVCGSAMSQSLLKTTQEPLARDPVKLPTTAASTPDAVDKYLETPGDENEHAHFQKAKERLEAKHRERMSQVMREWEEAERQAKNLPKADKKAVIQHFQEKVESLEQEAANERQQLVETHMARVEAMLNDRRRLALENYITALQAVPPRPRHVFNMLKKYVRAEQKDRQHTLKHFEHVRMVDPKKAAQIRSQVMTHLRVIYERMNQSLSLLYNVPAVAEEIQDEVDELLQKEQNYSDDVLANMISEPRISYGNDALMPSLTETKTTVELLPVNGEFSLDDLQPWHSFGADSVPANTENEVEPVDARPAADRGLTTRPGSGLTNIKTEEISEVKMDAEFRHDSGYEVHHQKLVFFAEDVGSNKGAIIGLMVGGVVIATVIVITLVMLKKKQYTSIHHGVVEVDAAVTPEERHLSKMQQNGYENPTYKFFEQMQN

Consider `COc1cc(/C=C/C(=O)OCc2cn(-c3ccc(Oc4ccccc4)cc3)nn2)ccc1O`, for which the Activity is 8.29% in the data set on BV-2 [1]; “Non-Toxic” with BV-2 [2]; 105.68% in the data set on BV-2 [3]; 1.19% in the data set on BV-2 [5]; “Non-Toxic” in data set [10]. For the same molecule, the figures for the viability at 10 µM with SH-SY5Y and in the data set on BV-2 [4] were 87.2% and 62.9%, respectively. The inhibition (in general, the relative decrease from the control value, in per cent) in [6] was above 50%. Further, half-maximal inhibition in data set [7] (IC50) required 14.1 µM. For the same molecule, the log partition coefficient (logP) – broadly, a log measure of how a compound divides between an organic and an aqueous phase – at 2 h in [8] was 4.92. Moreover, the result with BV-2 [9] was inactive. The inhibition result in [11] is “Active”.

The values are drawn from ChEMBL document CHEMBL5584325, “Discovery of novel coumarin triazolyl and phenoxyphenyl triazolyl derivatives targeting amyloid beta aggregation-mediated oxidative stress and neuroinflammation for enhanced neuroprotection” (RSC Med Chem, 2024).
